Only some compounds are listed: those with a hit (about 12% of all), similar ones and a draw of the others.
Rad51 HR inh = human RAD51 strand exchange inhibitors, primary screen, biochemical, fluorescence | DNA repair protein RAD51 homolog 1 (Homo sapiens), Q06609 | hRad51 DNA strand exchange, fluorescence dequenching | inhibition, % at 10 µM | 0.085% of 200,000 active;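 active = inhibition above 40% at the single screening dose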;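 also: 0% = DMSO control wells and 100% = blanks with heterologous ssDNA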
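Test system: preformed human Rad51 ssDNA filaments. Compound dosing: single dose, 10 µM final compound. Incubation: filaments 15 min 37 °C, then compound 30 min. Technique: FRET fluorescence dequenching, excitation 485 nm, emission 520 nm. Read-out basis: percent inhibition from fluorescence, normalised to plate control and blank means. Benchmarks: plate controls and plate blanks.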
Arbovirus inh = antivirals against arbovirus infection, primary screen, cell-based, full library, 10K replicate subset; arbovirus infection cell-based antiviral screen; inhibition, % at 10 µM; 0.37% of 200,000 active; AID 1251, 2008; in the data active = inhibition above about 30%
PKD1 inh = inhibitors of human PKD1 kinase, biochemical, fluorescence polarization; PKD1 kinase fluorescence polarization assay; Serine/threonine-protein kinase D1 (Homo sapiens), Q15139; inhibition, % (no concentration beside the values); AID 797, 2007; 0.056% of 200,000 active
Lmaj promast = Leishmania major promastigote growth inhibition, primary screen | Leishmania major promastigotes, resazurin fluorescence viability | inhibition, % at 10 µM | 9% of 200,000 active;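 also: promastigotes grown with compound for 44 hours at 28 °C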
CHOP inhibitor = inhibitors of CHOP promoter induction, primary screen, cell-based, unfolded protein response, luciferase reporter; CHO-K1 CHOP-promoter luciferase, tunicamycin-induced, 15-18 h; inhibition, % at 10 µM; 3.8% of 220,000 active; AID 2732, 2010;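 active = compounds that reduced the stress-induced luciferase reporter signal by more than about 70% of percent inhibition, limit read from the data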;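 also: 0% = tunicamycin plus vehicle and 100% = wells without tunicamycin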
Wee1 stabilizer = Wee1 degradation inhibitors, primary screen, cell-based, HeLa, Wee1K328M-luciferase, luminescence; Wee1-like protein kinase (Homo sapiens), P30291; HeLa Luc-Wee1K328M stability; 100% = proteasome inhibitor MG132 effect; reporter increase, % at 5 µM; 1.2% of 220,000 active; AID 1321, 2008;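 active = activation above the mean of all tested compounds plus 3 SD, set per screening run, cut at about 8.8% in these data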;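 also: cells exposed to compound for 20 h before luminescence read; 0% = DMSO alone and 100% = MG132 at 30 µM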
* = called active by the depositor; i = inactive; . = not tested or not shown. Rule as the data show it, unless noted: active = inhibition above about 50%; inactive = the rest.

SMILES | Rad51 HR inh | Arbovirus inh | PKD1 inh | Lmaj promast | CHOP inhibitor | Wee1 stabilizer
CCCCCn1c(=O)c(-c2nc3ccccc3[nH]2)c(O)c2ccccc21 | . | -18.4 | -8.6 | 56.5* | 85.7* | -0.2
CS(=O)(=O)N(CC(=O)NN=C1CCCCCC1)c1ccc(Oc2ccccc2)cc1 | . | -4.7 | 3.0 | 21.8 | 19.2 | 7.0
O=C(Nc1ccc(N2CCN(C(=O)c3ccc(Cl)cc3)CC2)cc1)c1ccc2c(c1)OCCO2 | -4.2 | 2.2 | 2.0 | -4.4 | 51.0 | -2.4
O=C(CNc1cccc(S(=O)(=O)N2CCOCC2)c1)N1CCc2ccccc21 | -4.1 | . | . | . | -11.0 | 2.2
COc1ccccc1CCNC(=O)NC1CCCCC1 | . | -2.4 | 3.5 | -0.1 | 1.6 | 9.7*
COc1ccc(/C=C/C(=O)O)cc1COc1cccc(C)c1 | 1.0 | 2.7 | -11.9 | -6.3 | -18.9 | -1.7
CCOc1ccc(NC(=S)NC(C)C(c2ccccc2)N2CCN(C)CC2)cc1 (stereo unspecified) | 4.0 | 2.4 | 7.1 | -7.0 | 3.5 | 1.3
CCN(CC)c1ccc2c(C)c(CN3CCOCC3)c(=O)oc2c1 | -14.4 | -2.1 | -6.8 | 100.2* | -9.1 | 1.8
COCCCNCCCCOc1ccccc1-c1ccccc1 | . | -26.4 | -8.3 | 97.7* | 17.8 | -0.6
CN(Cc1cccnc1)C(=O)CNC(=O)c1ccc(Cl)cc1Cl | 11.9 | 2.2 | -0.1 | 8.0 | -3.4 | -2.0
NC(=O)c1nn(CC(=O)Nc2ccc3c(c2)OCO3)cc1[N+](=O)[O-] | 6.7 | 3.2 | -2.9 | -3.6 | -1.0 | -2.4
CSc1ccc(C(=O)C2CCCN(Cc3cccn3-c3cccnc3)C2)cc1 (stereo unspecified) | . | 10.8 | -7.0 | 85.2* | 18.2 | 3.5
CC(=O)N1Cc2ccccc2C(C)CC12CCCC2 (stereo unspecified) | . | 2.5 | 3.3 | 41.0 | 18.3 | 3.5
CC(C)c1ccc(NC(=O)c2snc3ccc(Cl)cc23)cc1 | . | -5.9 | 0.4 | -5.0 | 78.9* | 2.2
NN(CCO)C(=S)Nc1ccc(Cl)cc1 | 2.1 | 7.0 | -5.5 | -4.3 | 3.9 | -2.5
CC(C)CCNC(=O)NC(=O)COC(=O)CNC(=O)C1CCCCC1 | -3.7 | 2.1 | -2.0 | -1.3 | -2.3 | -1.2
COc1ccc(CCN2C(=O)CC(Cc3ccccc3)C2=O)cc1OC (stereo unspecified) | -3.6 | . | . | . | 7.7 | -0.1
CCCC(=O)c1ccc(N2CCN(C(=O)c3ccccc3)CC2)c(F)c1 | -9.1 | 4.9 | -13.2 | -7.3 | 28.7 | -1.7
Cc1ccccc1NC(=O)Nc1nnc(Cc2ccc([N+](=O)[O-])cc2)s1 | 0.4 | -21.4 | -12.9 | 3.9 | 90.8* | -0.2
COc1ccc(NC(=O)c2c[nH]n3c(=O)cc(C4CCN(C(=O)OC(C)(C)C)CC4)nc23)cc1Cl | . | 48.6* | -2.5 | -2.9 | 7.2 | -1.4
CCCC(=O)c1ccc(N2CCN(C(=O)c3ccccc3Br)CC2)c(F)c1 | -15.8 | -15.4 | -6.8 | 9.5 | 74.1* | -0.1
CC(CCc1ccc(O)cc1)NC1C2CC3CC(C2)CC1C3 (stereo unspecified) | 0.5 | -7.2 | -1.8 | 70.8* | 17.8 | -0.9
Fc1ccc2c(c1)/C(=N/Nc1ccccn1)CCS2 | -0.7 | 0.8 | -2.7 | 55.0* | 41.1 | 3.5
COc1ccc(OCc2csc(N)n2)cc1 | 5.6 | 3.2 | 0.2 | -2.8 | -3.3 | -3.9
O=C(O)c1cccc(NC(=S)NC(NC(=O)c2cccc([N+](=O)[O-])c2)C(Cl)(Cl)Cl)c1 (stereo unspecified) | 24.8 | . | . | . | -12.4 | -2.2
SMILES | Rad51 HR inh | Arbovirus inh | PKD1 inh | Lmaj promast | CHOP inhibitor | Wee1 stabilizer
Cc1ccc(-n2c(O)c(C=NCc3ccccn3)c3ccccc3c2=O)cc1 | . | -11.0 | 1.7 | 4.1 | 2.1 | 0.9
COc1ccc(CNc2ccc(Br)cc2)cc1 | 2.8 | 2.3 | -5.6 | 98.8* | 42.3 | 10.4*
CCOC(=O)c1ccc(NS(=O)(=O)c2c(N)n(C)c(=O)n(C)c2=O)cc1 | 0.6 | . | . | . | . | .
CCCc1c2ccccc2nc2ccccc12 | 8.8 | 2.1 | 0.0 | -0.2 | 33.8 | 0.1
COc1ccc(Nc2nc(N3CCCCC3)nc3ccccc23)c(OC)c1 | 6.8 | -25.1 | 1.5 | 97.2* | 37.5 | 5.6
N#CCc1c(C#N)c(N)nc(N2CCCC(CO)C2)c1C#N (stereo unspecified) | -6.5 | 6.8 | 2.2 | 3.7 | 9.0 | 5.3
COc1ccc(CN=C2NN=C(c3cccc(OC)c3)CS2)cc1 | 5.0 | -3.4 | -3.3 | 87.5* | -2.2 | -2.6
COc1ccc(NC(=O)Cn2ncc(Cl)c(Cl)c2=O)cc1S(=O)(=O)N1CCOCC1 | 8.0 | -34.2 | -4.3 | 86.5* | -55.9 | 2.5
C/C(=N\NC(=O)CSc1nc(C)[nH]c1[N+](=O)[O-])c1ccc(F)cc1 | -20.6 | . | . | . | -2.9 | -1.2
Cc1ccc(-c2cc(C(=O)NCc3cnn(C)c3C)c3cc(Br)ccc3n2)cc1 | -9.1 | -8.9 | -1.7 | 12.0 | 78.0* | -1.0
COCCCNC(=O)CCCOc1ccccc1 | -9.1 | 1.1 | -11.8 | -7.9 | 23.6 | -0.4
O=C(Nc1nccs1)c1cccc(N2C(=O)C3C4C=CC(C4)C3C2=O)c1 (stereo unspecified) | -6.2 | 4.3 | -3.1 | 51.4* | 11.2 | -2.7
CCCC(=O)Oc1ccccc1C1SCc2cc(C)c(C)cc2CS1 | . | 32.2* | -7.9 | 9.4 | 49.0 | 5.2
Cc1cccc(S(=O)(=O)Nc2ccc(C)c3c2OC(C)(C)C3)c1 | 2.8 | 4.2 | -11.0 | 11.6 | 34.4 | -0.7
c1ccc(N/N=C(\Cc2nc3ccccc3[nH]2)c2ccccc2)cc1 | -0.8 | -20.3 | 7.8 | 9.2 | 44.2 | -0.1
CC(=O)Nc1ccc(NC(=O)C2CCCN2/C=C/C(=O)C(F)(F)F)cc1 (stereo unspecified) | 13.5 | 0.2 | -3.1 | 1.2 | 25.3 | 4.6
CC(=O)c1ccc(NC(=O)COC(=O)c2nc(Cl)ccc2Cl)cc1 | 6.3 | 1.4 | 5.7 | -4.2 | 15.4 | -4.0
Cc1ccc(OCCn2c(CCCO)nc3ccccc32)cc1 | -4.0 | 1.6 | -1.0 | 54.2* | -1.1 | 0.8
O=C(Nc1ccn(Cc2ccccc2F)n1)c1ccc(COc2ccccc2Cl)cc1 | . | -39.3 | -6.5 | 15.0 | 73.5* | -1.9
CCOC(=O)/C(=C/C=C1\Sc2cc(C)c(C)cc2N1CC)C(C)=O | i | -15.2 | -6.9 | 9.5 | 93.6* | 0.4
Cn1c(C(=O)NCCN2CCN(c3ccccc3F)CC2)cc2c(=O)n(C)c3ccccc3c21 | . | -4.9 | 7.8 | 51.4* | 35.0 | -2.5
CC(C)(C)OC(=O)N[C@@H](Cc1ccccc1)c1nnc(SCC(N)=O)o1 | 5.0 | . | . | . | 9.2 | -1.6
COC(=O)C(CCSC)NC(=O)CNS(=O)(=O)c1ccc(Br)cc1 (stereo unspecified) | -4.3 | 11.4 | -5.7 | -2.0 | 80.5* | -1.0

Source: PubChem BioAssay (several laboratories)
